# Measurements: ChEMBL document CHEMBL4330063, “New naphthopyran analogues of LY290181 as potential tumor vascular-disrupting agents” (Eur J Med Chem, 2019)
# Active and inactive are the calls of the source. The calls are words filed in the database; no cut-off is given here.
# Assays:
# A2780 [1] = assay: Antivascular activity against human A2780 cells xenografted in nude mouse assessed as tumor discoloration at 200 mg/kg administered on every other day and measured after 24 hrs; type: functional, organism-based; details: in the assay text read “administered as single dose” for “administered on every other day”
# Method in brief: (§1)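 Mice bore A2780 tumor xenografts. Compound was formulated in tween80/ethanol (1:1) and injected as single doses. Tumors were inspected for discoloration as a sign of vascular disruption, and treated tumors were examined histologically for hemorrhage and necrosis.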
# Chorioallantoic membrane [2] = assay: Antiangiogenic activity in Leghorn chicken embryo chorioallantoic membrane assessed as disruption of smaller blood vessels at 10 nmol after 6 hrs by light microscopic analysis; type: functional, tissue-based; details: Gallus gallus
# Method in brief: (§2)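 Fertilized chicken eggs, CAM assay. Compound was applied topically into a small silicon foil ring placed on the CAM. The membrane and its extraembryonal blood vessels were monitored over 24 h, with observations at 6 h and 24 h post application.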
# Chorioallantoic membrane [3] = assay: Antiangiogenic activity in Leghorn chicken embryo chorioallantoic membrane assessed as induction of hemorrhages at 10 nmol after 6 hrs by light microscopic analysis; type: functional, tissue-based; details: Gallus gallus; method in brief: as §2
# Chorioallantoic membrane [4] = assay: Antiangiogenic activity in Leghorn chicken embryo chorioallantoic membrane assessed as induction of hemorrhages at 10 nmol after 24 hrs by light microscopic analysis; type: functional, tissue-based; details: Gallus gallus; method in brief: as §2
# Chorioallantoic membrane [5] = assay: Antiangiogenic activity in Leghorn chicken embryo chorioallantoic membrane assessed as disruption of smaller blood vessels at 10 nmol after 24 hrs by light microscopic analysis; type: functional, tissue-based; details: Gallus gallus; method in brief: as §2
# Chorioallantoic membrane [6] = assay: Antiangiogenic activity in Leghorn chicken embryo chorioallantoic membrane assessed as reduction in diameter of main blood vessel at 10 nmol after 24 hrs by light microscopic analysis; type: functional, tissue-based; details: Gallus gallus; method in brief: as §2
# Chorioallantoic membrane [7] = assay: Antiangiogenic activity in Leghorn chicken embryo chorioallantoic membrane assessed as reduction in blood vessel area at 10 nmol after 6 hrs by light microscopic analysis relative to control; type: functional, tissue-based; design: scale not given: the % may be the effect or the level left; details: Gallus gallus
# Method in brief: (§3)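 The CAM assay was run with topical application into a silicon foil ring atop the CAM of fertilized chicken eggs. Area covered by blood vessels was quantified by fractal analysis relative to control.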
# Chorioallantoic membrane [8] = assay: Antiangiogenic activity in Leghorn chicken embryo chorioallantoic membrane assessed as effect on blood vessel length at 10 nmol after 6 hrs by light microscopic analysis; type: functional, tissue-based; details: Gallus gallus; method in brief: as §2
# Chorioallantoic membrane [9] = assay: Antiangiogenic activity in Leghorn chicken embryo chorioallantoic membrane assessed as disruption of smaller blood vessels at 5 nmol after 6 hrs by light microscopic analysis; type: functional, tissue-based; details: Gallus gallus; method in brief: as §2
# Chorioallantoic membrane [10] = assay: Antiangiogenic activity in Leghorn chicken embryo chorioallantoic membrane assessed as induction of hemorrhages at 5 nmol after 6 hrs by light microscopic analysis; type: functional, tissue-based; details: Gallus gallus; method in brief: as §2
# Chorioallantoic membrane [11] = assay: Antiangiogenic activity in Leghorn chicken embryo chorioallantoic membrane assessed as induction of hemorrhages at 5 nmol after 24 hrs by light microscopic analysis; type: functional, tissue-based; details: Gallus gallus; method in brief: as §2
# Chorioallantoic membrane [12] = assay: Antiangiogenic activity in Leghorn chicken embryo chorioallantoic membrane assessed as reduction in diameter of main blood vessel at 5 nmol after 24 hrs by light microscopic analysis; type: functional, tissue-based; details: Gallus gallus; method in brief: as §2
# Chorioallantoic membrane [13] = assay: Antiangiogenic activity in Leghorn chicken embryo chorioallantoic membrane assessed as reduction in blood vessel area at 5 nmol after 6 hrs by light microscopic analysis relative to control; type: functional, tissue-based; design: scale not given: the % may be the effect or the level left; details: Gallus gallus; method in brief: as §3
# Chorioallantoic membrane [14] = assay: Antiangiogenic activity in Leghorn chicken embryo chorioallantoic membrane assessed as effect on blood vessel length at 5 nmol after 6 hrs by light microscopic analysis; type: functional, tissue-based; details: Gallus gallus; method in brief: as §2
# A2780cis = assay: Antitumor activity against human A2780cis xenografted in nude mouse at 60 mg/kg, ip administered on day 0, 4, 11 and 16; type: functional, organism-based
# Chorioallantoic membrane [15] = assay: Antiangiogenic activity in Leghorn chicken embryo chorioallantoic membrane assessed as disruption of smaller blood vessels at 5 nmol after 24 hrs by light microscopic analysis; type: functional, tissue-based; details: Gallus gallus; method in brief: as §2
# A2780 [16] = assay: Antivascular activity against human A2780 cells xenografted in nude mouse assessed as induction of hemorrhages at tumor core at 100 mg/kg administered on every other day and measured after 24 hrs by H and E staining based histopathological analysis; type: functional, organism-based
# A2780 [17] = assay: Antivascular activity against human A2780 cells xenografted in nude mouse assessed as induction of necrosis at tumor core at 100 mg/kg […] and measured after 24 hrs by H and E staining based histopathological analysis; type: functional, organism-based; method in brief: as §1
SMILES,Activity (A2780 [1]),Activity (Chorioallantoic membrane [2]),Activity (Chorioallantoic membrane [3]),Activity (Chorioallantoic membrane [4]),Activity (Chorioallantoic membrane [5]),Activity (Chorioallantoic membrane [6]),Activity (Chorioallantoic membrane [7]) [%],Activity (Chorioallantoic membrane [8]),Activity (Chorioallantoic membrane [9]),Activity (Chorioallantoic membrane [10]),Activity (Chorioallantoic membrane [11]),Activity (Chorioallantoic membrane [12]),Activity (Chorioallantoic membrane [13]) [%],Activity (Chorioallantoic membrane [14]),Activity (A2780cis),Activity (Chorioallantoic membrane [15]),Activity (A2780 [16]),Activity (A2780 [17])
N#CC1=C(N)Oc2c(ccc3ccccc23)C1c1cccc([N+](=O)[O-])c1 (stereo not drawn),inactive,Active,Active,inactive,inactive,Active,32,Active,,,,,,,,,,
N#CC1=C(N)Oc2c(ccc3ccccc23)C1c1cc(F)cc(F)c1 (stereo not drawn),,,,,,,,,Active,Active,inactive,Active,59,Active,Active,inactive,Active,Active
